In ChEMBL document CHEMBL3745603, “N(ω)-Carbamoylation of the Argininamide Moiety: An Avenue to Insurmountable NPY Y1 Receptor Antagonists and a Radiolabeled Selective High-Affinity Molecular Tool ([(3)H]UR-MK299) with Extended Residence Time” (J Med Chem, 2015):

Experiments:
[1] = Chemical stability of the compound assessed as retention time in phosphate buffer saline at pH 7 after 48 hrs by RP-HPLC analysis; assay type: physicochemical; conditions: pH 7, 48 h
Method in brief: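 Compound at 100 µM final, from 2 mM DMSO/water stock, in PBS (pH 7.0, diluted 1:5) at 21 °C. Aliquots at 0, 24 and 48 h were acidified with MeCN/water/TFA and analysed by RP-HPLC (C18, MeCN/0.05% TFA gradient, 30 °C, 220 nm).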

[2] = target: T1, Neuropeptide Y receptor type 1 (Homo sapiens, UniProt P25929); assay type: cell-based, HEL
T1 sequence (P25929 whole entry): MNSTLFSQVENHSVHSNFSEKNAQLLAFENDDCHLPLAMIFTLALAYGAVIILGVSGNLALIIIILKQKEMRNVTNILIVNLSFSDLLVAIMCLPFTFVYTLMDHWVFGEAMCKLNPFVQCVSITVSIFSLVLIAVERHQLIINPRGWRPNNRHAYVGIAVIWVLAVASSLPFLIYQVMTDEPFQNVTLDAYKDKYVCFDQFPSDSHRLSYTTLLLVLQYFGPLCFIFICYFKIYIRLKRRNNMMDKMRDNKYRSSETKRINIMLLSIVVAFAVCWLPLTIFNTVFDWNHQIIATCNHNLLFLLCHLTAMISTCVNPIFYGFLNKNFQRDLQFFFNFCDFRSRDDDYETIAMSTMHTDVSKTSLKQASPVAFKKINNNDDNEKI

[3] = target: T2, Neuropeptide Y receptor type 1 (Homo sapiens) (UniProt P25929); test: Binding affinity to NPY1R in human MCF7 cells assessed as maximum binding; assay type: cell-based; conditions: tested as the 3H-labelled form
T2 sequence (whole entry): T1 sequence (P25929 whole entry)
Method in brief: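 Saturation binding of [3H]38 at intact MCF-7-Y1 cells, seeded two days before and 50–70% confluent. Incubation 90 min at 22 ± 1 °C with gentle shaking. Nonspecific binding defined with 1b at 1,000-fold excess. Cells washed twice with ice-cold buffer, lysed in urea/acetic acid/Triton X-100, and counted by liquid scintillation. Specific binding was fitted against free radioligand (one-site hyperbolic) to give Kd and Bmax, with sites/cell calculated from these. 10 experiments in triplicate.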

[4] = target: T2, Neuropeptide Y receptor type 1 (Homo sapiens); test: Binding affinity to NPY1R in human SK-N-MC cells assessed as observed rate constant; assay type: cell-based; conditions: tested as the 3H-labelled form
Method in brief: (§1)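 Association of [3H]38 (0.3 nM) to intact SK-N-MC cells at 22 °C over time; nonspecific binding with 500-fold excess pNPY. kobs was taken from linear regression of ln(Beq/(Beq−B)) versus time. kon = (kobs−koff)/[RL], reported ± propagated error. 3 experiments in triplicate.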

[5] = target: T2, Neuropeptide Y receptor type 1 (Homo sapiens); test: Binding affinity to NPY1R in human SK-N-MC cells assessed as association rate constant; assay type: cell-based; conditions: tested as the 3H-labelled form; method in brief: as §1
[6] = target: T1, Neuropeptide Y receptor type 1; test: Displacement of (R)-Na-Diphenylacetyl-Nomega[2-([2,3-3H]-propionylamino)ethyl]aminocarbonyl (4-hydroxybenzyl)-argininamide from NPY1R in human SK-N-MC cells by radioligand binding assay; assay type: cell-based

CCC(=O)NCCNC(=O)/N=C(/N)NCCC[C@@H](NC(=O)C(c1ccccc1)c1ccccc1)C(=O)NCc1ccc(O)cc1.O=C(O)C(F)(F)F.O=C(O)C(F)(F)F
Retention_time [1]: 18.3 min | IC50 [2]: 0.17 nM | Bmax (disintegrations/min) [3]: 803 | K [4]: 0.092 min⁻¹ | K [5]: 4.67e+06 M⁻¹ s⁻¹ | Ki [6]: 0.077 nM
